# Measured values: ChEMBL document CHEMBL4033667, “Design, synthesis, and identification of a novel napthalamide-isoselenocyanate compound NISC-6 as a dual Topoisomerase-IIα and Akt pathway inhibitor, and evaluation of its anti-melanoma activity” (Eur J Med Chem, 2017)
# Calls of active or inactive are those of the source. No cut-off for these calls is given here.
# Columns and labels:
# CHL-1 [1] = assay: Antiproliferative activity against human CHL-1 cells harboring wild type BRAF after 48 hrs by MTT assay; assay type: functional, cell-based; settings: CHL-1, 48 h
# Method in brief: (§1)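 MTT viability in melanoma lines grown in DMEM with 10% FBS and pen/strep at 37 °C, 5% CO2. 3000 cells/well, settled overnight, then exposed to compound (0 to 50 µM) in triplicate for 24, 48 or 72 h. MTT (5.0 mg/mL solution) added 3 h before termination. IC50 from non-linear regression (variable slope), mean ± SD.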
# [2] = Antiproliferative activity against human A375M cells harboring BRAF V600E mutant after 48 hrs by MTT assay; assay type: functional, cell-based; method in brief: as §1
# UACC-903 [3] = assay: Induction of apoptosis in human UACC-903 cells assessed as increase in caspase 3/7 activity by measuring early apoptotic cells at 5 uM after 24 hrs by 7-AAD staining-based fluorescence assay (reference value: 16.08%); assay type: functional
# Method in brief: (§2)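 Muse caspase-3/7 kit on UACC903 cells after 24 h at given doses or DMSO. Cell-permeant NucView DEVD-linked DNA dye fluoresces after cleavage by active caspase 3/7. 7-AAD marks cells with compromised membranes. Gates: live, early apoptotic (caspase+/7-AAD−), late apoptotic (both +), necrotic (7-AAD+ only).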
# CHL-1 [4] = assay: Antiproliferative activity against human CHL-1 cells harboring wild type BRAF after 24 hrs by MTT assay; assay type: functional, cell-based; settings: CHL-1, 24 h; method in brief: as §1
# NHDF [5] = assay: Cytotoxicity against human NHDF cells assessed as reduction in cell viability at 5 uM after 48 hrs by MTT assay; assay type: cell-based
# Method in brief: (§3)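 nHDF normal fibroblasts grown in serum-free fibroblast basal medium with growth kit and pen/strep/amphotericin B. Treated 48 h at set concentrations, with viability read by MTT assay.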
# UACC-903 [6] = assay: Antiproliferative activity against human UACC-903 cells harboring BRAF V600E mutant after 48 hrs by MTT assay; assay type: functional, cell-based; settings: UACC-903, 48 h; method in brief: as §1
# UACC-903 [7] = assay: Induction of apoptosis in human UACC-903 cells assessed as increase in caspase 3/7 activity by measuring viable cells at 5 uM after 24 hrs by 7-AAD staining-based fluorescence assay (reference value: 77.50%); assay type: functional; method in brief: as §2
# UACC-903 [8] = assay: Induction of apoptosis in human UACC-903 cells assessed as necrotic cells at 10 uM after 24 hrs by Annexin-V/7-AAD staining-based fluorescence assay (reference value: 0.17%); assay type: functional
# [9] = Antiproliferative activity against human 1205 Lu cells harboring BRAF V600E mutant after 48 hrs by MTT assay; assay type: functional, cell-based; method in brief: as §1
# UACC-903 [10] = assay: Induction of apoptosis in human UACC-903 cells assessed as increase in caspase 3/7 activity by measuring late apoptotic cells at 10 uM after 24 hrs by 7-AAD staining-based fluorescence assay (reference value: 6.08%); assay type: functional; method in brief: as §2
# UACC-903 [11] = assay: Antiproliferative activity against human UACC-903 cells harboring BRAF V600E mutant after 24 hrs by MTT assay; assay type: functional, cell-based; settings: UACC-903, 24 h; method in brief: as §1
# UACC-903 [12] = assay: Induction of apoptosis in human UACC-903 cells assessed as necrotic cells at 5 uM after 24 hrs by Annexin-V/7-AAD staining-based fluorescence assay (reference value: 0.17%); assay type: functional
# NHDF [13] = assay: Cytotoxicity against human NHDF cells assessed as reduction in cell viability at 2.5 uM after 48 hrs by MTT assay; assay type: cell-based; method in brief: as §3
# [14] = Antiproliferative activity against human 1205 Lu cells harboring BRAF V600E mutant after 24 hrs by MTT assay; assay type: functional, cell-based; method in brief: as §1
# UACC-903 [15] = assay: Induction of apoptosis in human UACC-903 cells assessed as increase in caspase 3/7 activity by measuring viable cells at 10 uM after 24 hrs by 7-AAD staining-based fluorescence assay (reference value: 77.50%); assay type: functional; method in brief: as §2
# [16] = target: DNA topoisomerase 2-alpha (Homo sapiens) (UniProt P11388); assay: Inhibition of human DNA topoisomerase 2alpha assessed as decrease in relaxation of supercoiled pBR322 DNA at 0.5 to 5 uM after 1 hr by ethidium bromide staining-based agarose gel electrophoresis
# Method in brief: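 Kit-based relaxation assay: supercoiled plasmid DNA with 4 units of human Topo-IIα in assay buffer plus test agent or DMSO at 37 °C (1 h in legend, 30 min in methods). Stopped with 10% SDS, then proteinase K 15 min at 37 °C. Run on 1% agarose 1-2 h, ethidium bromide 2 h, destain 15 min in TAE, UV imaging.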
# [17] = Antiproliferative activity against human A375M cells harboring BRAF V600E mutant after 72 hrs by MTT assay; assay type: functional, cell-based; method in brief: as §1
# [18] = target: Mitogen-activated protein kinase; ERK1/ERK2 (Homo sapiens) (UniProt P27361+P28482); assay: Inhibition of Erk1/2 phosphorylation in human UACC-903 cells at 2.5 to 5 uM after 24 hrs by Western blot analysis; assay type: cell-based
# UACC-903 [19] = assay: Induction of apoptosis in human UACC-903 cells assessed as increase in caspase 3/7 activity by measuring early apoptotic cells at 10 uM after 24 hrs by 7-AAD staining-based fluorescence assay (reference value: 16.08%); assay type: functional; method in brief: as §2
# UACC-903 [20] = assay: Induction of apoptosis in human UACC-903 cells assessed as early apoptotic cells at 5 uM after 24 hrs by Annexin-V/7-AAD staining-based fluorescence assay (reference value: 13.15%); assay type: functional
# UACC-903 [21] = assay: Induction of apoptosis in human UACC-903 cells assessed as increase in caspase 3/7 activity by measuring necrotic cells at 5 uM after 24 hrs by 7-AAD staining-based fluorescence assay (reference value: 0.34%); assay type: functional; method in brief: as §2
# CHL-1 [22] = assay: Antiproliferative activity against human CHL-1 cells harboring wild type BRAF after 72 hrs by MTT assay; assay type: functional, cell-based; settings: CHL-1, 72 h; method in brief: as §1
# UACC-903 [23] = assay: Induction of apoptosis in human UACC-903 cells assessed as late apoptotic cells at 10 uM after 24 hrs by Annexin-V/7-AAD staining-based fluorescence assay (reference value: 2.78%); assay type: functional
# UACC-903 [24] = assay: Antiproliferative activity against human UACC-903 cells harboring BRAF V600E mutant after 72 hrs by MTT assay; assay type: functional, cell-based; settings: UACC-903, 72 h; method in brief: as §1
# Mus musculus = assay: Toxicity in Harlan Sprague Dawley mouse xenografted with human UACC-903 cells assessed as body weight loss at 0.6 umole, ip administered 3 times a week measured during compound dosing relative to control; assay type: organism-based; settings: in vivo
# Method in brief: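 5×10^6 UACC 903 cells in 0.2 mL DMEM/10% FBS injected s.c. into both flanks of 4-6 week female athymic nude mice. From day 6, randomised groups (5 mice, 2 tumours each) received i.p. DMSO or 0.6 µmole in DMSO (100 µL) three times weekly. Caliper tumour volume and body weight taken thrice weekly to day 40; mean ± SEM.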
# UACC-903 [25] = assay: Induction of apoptosis in human UACC-903 cells assessed as increase in caspase 3/7 activity by measuring necrotic cells at 10 uM after 24 hrs by 7-AAD staining-based fluorescence assay (reference value: 0.34%); assay type: functional; method in brief: as §2
# UACC-903 [26] = assay: Induction of apoptosis in human UACC-903 cells assessed as late apoptotic cells at 5 uM after 24 hrs by Annexin-V/7-AAD staining-based fluorescence assay (reference value: 2.78%); assay type: functional
# [27] = Antiproliferative activity against human 1205 Lu cells harboring BRAF V600E mutant after 72 hrs by MTT assay; assay type: functional, cell-based; method in brief: as §1
# [28] = Antiproliferative activity against human A375M cells harboring BRAF V600E mutant after 24 hrs by MTT assay; assay type: functional, cell-based; method in brief: as §1
# Sequence of DNA topoisomerase 2-alpha (Homo sapiens) (P11388 whole entry): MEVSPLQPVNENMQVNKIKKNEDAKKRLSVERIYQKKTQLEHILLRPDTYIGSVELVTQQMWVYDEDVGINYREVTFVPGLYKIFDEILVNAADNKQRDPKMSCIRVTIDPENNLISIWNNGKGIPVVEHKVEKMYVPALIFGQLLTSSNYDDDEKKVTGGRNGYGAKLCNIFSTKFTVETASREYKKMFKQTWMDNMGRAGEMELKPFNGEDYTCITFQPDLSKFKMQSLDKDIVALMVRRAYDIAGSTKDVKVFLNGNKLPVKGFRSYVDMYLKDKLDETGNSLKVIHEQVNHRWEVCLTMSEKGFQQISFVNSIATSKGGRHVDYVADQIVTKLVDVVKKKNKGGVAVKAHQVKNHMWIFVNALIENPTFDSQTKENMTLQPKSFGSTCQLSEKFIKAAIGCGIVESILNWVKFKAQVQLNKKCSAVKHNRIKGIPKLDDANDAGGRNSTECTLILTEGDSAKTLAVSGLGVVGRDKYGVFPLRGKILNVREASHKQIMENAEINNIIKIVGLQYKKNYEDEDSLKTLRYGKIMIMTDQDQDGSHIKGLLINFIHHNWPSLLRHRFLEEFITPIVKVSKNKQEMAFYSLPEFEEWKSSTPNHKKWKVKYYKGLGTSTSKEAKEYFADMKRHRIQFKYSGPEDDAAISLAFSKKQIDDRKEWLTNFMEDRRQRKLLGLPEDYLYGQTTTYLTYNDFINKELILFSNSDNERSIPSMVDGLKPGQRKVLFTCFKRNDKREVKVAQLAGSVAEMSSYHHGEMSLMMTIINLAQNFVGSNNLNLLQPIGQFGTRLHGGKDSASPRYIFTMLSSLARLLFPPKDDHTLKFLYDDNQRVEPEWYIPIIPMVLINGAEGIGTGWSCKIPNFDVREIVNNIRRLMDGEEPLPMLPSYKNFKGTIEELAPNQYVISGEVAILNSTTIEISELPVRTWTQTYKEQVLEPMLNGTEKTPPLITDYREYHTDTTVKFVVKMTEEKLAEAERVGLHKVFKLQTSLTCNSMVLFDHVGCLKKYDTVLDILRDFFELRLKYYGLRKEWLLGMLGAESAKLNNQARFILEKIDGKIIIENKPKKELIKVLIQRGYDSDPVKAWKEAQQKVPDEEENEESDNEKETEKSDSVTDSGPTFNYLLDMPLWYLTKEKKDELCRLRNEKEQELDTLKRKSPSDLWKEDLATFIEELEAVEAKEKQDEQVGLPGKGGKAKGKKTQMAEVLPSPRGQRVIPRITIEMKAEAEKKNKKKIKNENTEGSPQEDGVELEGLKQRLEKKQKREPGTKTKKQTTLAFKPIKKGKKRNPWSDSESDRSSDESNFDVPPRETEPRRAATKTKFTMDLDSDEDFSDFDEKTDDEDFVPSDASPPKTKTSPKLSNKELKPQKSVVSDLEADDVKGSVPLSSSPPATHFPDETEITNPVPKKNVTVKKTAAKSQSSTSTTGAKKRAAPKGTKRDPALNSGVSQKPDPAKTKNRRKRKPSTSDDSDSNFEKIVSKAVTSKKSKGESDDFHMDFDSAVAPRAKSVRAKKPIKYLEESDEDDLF
# Sequence of Mitogen-activated protein kinase; ERK1/ERK2 (Homo sapiens) (P27361 whole entry, looked up): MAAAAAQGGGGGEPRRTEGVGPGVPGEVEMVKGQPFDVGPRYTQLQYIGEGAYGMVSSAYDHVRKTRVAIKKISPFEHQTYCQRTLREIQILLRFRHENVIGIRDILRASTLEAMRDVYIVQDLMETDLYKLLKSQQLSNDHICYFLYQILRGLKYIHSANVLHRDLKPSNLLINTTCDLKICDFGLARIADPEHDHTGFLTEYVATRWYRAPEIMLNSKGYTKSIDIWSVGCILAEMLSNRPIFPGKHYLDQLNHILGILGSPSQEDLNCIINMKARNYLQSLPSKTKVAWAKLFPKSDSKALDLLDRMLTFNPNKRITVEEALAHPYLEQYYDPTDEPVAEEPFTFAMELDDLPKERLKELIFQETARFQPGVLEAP
# Sequence of Mitogen-activated protein kinase; ERK1/ERK2 (Homo sapiens) (P28482 whole entry, looked up): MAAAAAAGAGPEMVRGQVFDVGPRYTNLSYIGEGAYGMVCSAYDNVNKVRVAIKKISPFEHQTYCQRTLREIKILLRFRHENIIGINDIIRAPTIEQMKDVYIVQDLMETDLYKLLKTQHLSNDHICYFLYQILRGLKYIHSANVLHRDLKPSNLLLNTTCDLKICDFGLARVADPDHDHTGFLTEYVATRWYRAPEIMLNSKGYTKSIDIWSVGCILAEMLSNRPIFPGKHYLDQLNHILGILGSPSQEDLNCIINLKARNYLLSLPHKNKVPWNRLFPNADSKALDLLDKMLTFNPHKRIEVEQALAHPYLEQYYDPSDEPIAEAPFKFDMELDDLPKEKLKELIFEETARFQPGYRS
smiles,measurement,setting,value
O=C1c2cccc3cccc(c23)C(=O)N1CCCCCCN=C=[Se],IC50,CHL-1 [1],1.5 µM
same,IC50,[2],2.7 µM
same,Activity,UACC-903 [3],20.72%
same,IC50,CHL-1 [4],13.7 µM
same,Activity,NHDF [5],> 70%
same,IC50,UACC-903 [6],2.5 µM
same,Activity,UACC-903 [7],69.34%
same,Activity,UACC-903 [8],0.35%
same,IC50,[9],10.6 µM
same,Activity,UACC-903 [10],41.76%
same,IC50,UACC-903 [11],13.4 µM
same,Activity,UACC-903 [12],0.84%
same,Activity,NHDF [13],> 70%
same,IC50,[14],13.4 µM
same,Activity,UACC-903 [15],54.44%
same,inhibition,[16],Active
same,IC50,[17],4.4 µM
same,inhibition,[18],inactive
same,Activity,UACC-903 [19],3%
same,Activity,UACC-903 [20],11.47%
same,Activity,UACC-903 [21],0.08%
same,IC50,CHL-1 [22],0.8 µM
same,Activity,UACC-903 [23],15.52%
same,IC50,UACC-903 [24],1.7 µM
same,Activity,Mus musculus,Non-Toxic
same,Activity,UACC-903 [25],0.8%
same,Activity,UACC-903 [26],4.52%
same,IC50,[27],13.4 µM
same,IC50,[28],11.8 µM
